# Active and inactive are the calls of the source.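 Rule for the calls, unless noted: active = inhibition of the reporter signal at or above 50%; inactive = inhibition below 50%.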
# Legend:
# [1] = inhibitors of TNFa-induced NFkB p65 translocation, primary screen, imaging, HUVEC, MLSMR starter and 10KST1 sets (AID 438;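 active = inhibition above 20% together with a positive visual image hit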;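 note: compound added about 3h40 before a 20 min TNFalpha stimulation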;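 for inhibition: signal is the nuclear over cytoplasmic p65 intensity ratio per well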); settings: HUVEC TNFa-induced p65 nuclear translocation; cell count: measured here: nuclei count (cytotoxicity indicator), at 2.08 µM; inhibition: at 2 µM, stronger effect = higher value, 0% TNFa-plus-vehicle, 100% no-TNFa wells
# [2] = reduction of polyQ htt aggregates in cells – imaging, exon1htt(103Q)mCFP cells, high-content imaging, primary screen (AID 483;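 active = visual image review flags a hit and inhibition of aggregation exceeds 20%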;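 note: compound exposure lasted 3 days before fixation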;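 for nuclei count: percent of the per-plate median nuclei count of sample wells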); settings: exon1htt(103Q)mCFP cell line, aggregate imaging, at 2 µM; inhibition of aggregation: stronger effect = higher value; nuclei count: measured here: cell count, toxicity
# [3] = endothelial E-selectin expression blockers – imaging, HUVEC, immunofluorescence, MLSMR starter and 10KST1 sets, primary screen (AID 487;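 active = visually confirmed hit in the image check and inhibition above 20%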;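 for inhibition: signal is fraction of cell area covered by stained E-selectin grains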;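 for nuclei count: 100% = median nuclei count of all wells on the same plate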); settings: HUVEC TNFalpha-induced E-selectin immunofluorescence imaging, at 2 µM; inhibition: stronger effect = higher value; nuclei count: measured here: cell number, toxicity
# [4] = target: Voltage-gated potassium channel subunit beta-2 (Rattus norvegicus) (UniProt P62483); assay: inhibitors of rat Kvbeta2 reductase activity – biochemical, NADPH fluorescence, primary screen (AID 622;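 active = fluorescence slope higher than the sample average by over 3 SD, cut at about -0.22 in these data, passing the limit was not always enough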;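 note: slope of raw intensity against log time taken from 70 to 1610 s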); settings: recombinant KvBeta, 4-cyanobenzaldehyde reduction, at 10 µM, stronger effect = higher value
# [5] = target: Voltage-gated potassium channel subunit beta-2 (Rattus norvegicus) (UniProt P62483); assay: enhancers of rat Kvbeta2 NADPH turnover – biochemical, NADPH fluorescence, primary screen (AID 623;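 active = NADPH fluorescence slope more negative than the mean of all samples by about 3 SD, 99.7% confidence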;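 note: fluorescence intensity change per second fitted from 20 to 320 s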); settings: Recombinant KvBeta, NADPH fluorescence decrease slope, 10 min; at 10 µM; stronger effect = lower value
# [6] = target: Muscarinic acetylcholine receptor M4 (Homo sapiens) (UniProt P08173); assay: M4-linked GIRK flux change, two-sided – cell-based, HEK293 M4/GIRK, thallium flux, BTC-AM, M4 allosteric agonist project, primary screen (AID 625;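 active = fluorescence slope after compound addition differing from the mean of all tested samples at 99.7% confidence, mostly higher but some lower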;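 note: thallium influx through GIRK channels coupled to M4 in HEK293 cells with BTC-AM dye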); settings: at 10 µM, actives lie on both sides
# How it was run: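 System: HEK293 cells with M4 receptor and GIRK channels | Incubation: Cells overnight at 37 °C, BTC-AM loading 1 h, reads 2 min total | Technique: Kinetic BTC-AM fluorescence sampled at 1 Hz, 10 s pre-addition baseline | Measure: Post-addition slope, 15–24 s, of baseline-normalized fluorescence | Control set: Carbachol positive, DMSO negative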
# [7] = blockers of RIG-like receptor reporter activation – cell-based, Sendai virus stimulus, luciferase, 10K MLSCN set, TLR/RLR signaling modifier project, primary screen (AID 602276;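 active = inhibition at or above 50% at 10 µM; inactive = inhibition below 50%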;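 note: firefly luciferase from ISG56 promoter only with Renilla not read in this screen; 0% = Sendai virus plus DMSO and 100% = medium plus DMSO without virus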); settings: HEK293 RL24 IRF3 luciferase reporter, at 10 µM, stronger effect = higher value
# [8] = TLR3 IRF3 reporter activation blockers – cell-based, poly I:C stimulus, luciferase, 10K MLSCN set, primary screen (AID 602277); settings: HEK293-TLR3 RL24 IRF3 luciferase reporter, at 10 µM, stronger effect = higher value
# Sequence of Muscarinic acetylcholine receptor M4 (Homo sapiens) (P08173 whole entry, looked up): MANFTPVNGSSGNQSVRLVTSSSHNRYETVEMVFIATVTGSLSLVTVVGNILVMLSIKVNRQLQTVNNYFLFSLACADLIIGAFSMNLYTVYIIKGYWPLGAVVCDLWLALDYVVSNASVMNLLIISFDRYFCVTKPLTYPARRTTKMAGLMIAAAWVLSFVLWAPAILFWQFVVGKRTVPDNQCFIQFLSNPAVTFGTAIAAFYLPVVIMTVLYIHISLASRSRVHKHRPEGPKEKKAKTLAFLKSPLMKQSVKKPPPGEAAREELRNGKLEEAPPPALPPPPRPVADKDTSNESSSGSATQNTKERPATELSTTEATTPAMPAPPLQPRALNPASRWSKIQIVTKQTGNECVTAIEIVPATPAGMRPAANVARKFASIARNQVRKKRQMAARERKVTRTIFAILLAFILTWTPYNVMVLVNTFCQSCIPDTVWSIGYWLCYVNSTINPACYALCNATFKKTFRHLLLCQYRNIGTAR
# Sequence of Voltage-gated potassium channel subunit beta-2 (Rattus norvegicus) (P62483 whole entry, looked up): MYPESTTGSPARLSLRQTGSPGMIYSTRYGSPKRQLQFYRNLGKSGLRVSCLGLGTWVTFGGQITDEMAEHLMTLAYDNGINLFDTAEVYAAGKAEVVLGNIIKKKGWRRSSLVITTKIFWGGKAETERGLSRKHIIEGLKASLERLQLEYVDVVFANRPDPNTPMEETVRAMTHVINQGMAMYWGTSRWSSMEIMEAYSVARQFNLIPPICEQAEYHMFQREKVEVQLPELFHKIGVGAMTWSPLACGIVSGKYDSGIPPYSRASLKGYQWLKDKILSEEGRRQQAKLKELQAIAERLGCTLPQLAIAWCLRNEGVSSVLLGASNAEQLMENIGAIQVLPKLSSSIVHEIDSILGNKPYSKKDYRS
SMILES,cell count [1],inhibition [1],inhibition of aggregation [2],nuclei count [2] [%],inhibition [3],nuclei count [3] [%],fluorescence slope [4],NADPH fluorescence slope [5],fluorescence slope [6],inhibition [7],inhibition [8]
CCCCN(CC)S(=O)(=O)c1ccc2c(c1)CCCN2C(C)=O,490,2.9% (inactive),17.1% (inactive),111,-88.5% (inactive),103,-0.545 (inactive),-2.8e-05 (inactive),0.0053 (inactive),0.955% (inactive),6.93% (inactive)
CCCOc1ccc(/C(O)=C2/C(=O)C(=O)N(CCCOC)C2c2ccncc2)cc1 (centres undefined),593,5.8% (inactive),4% (inactive),97.6,1.9% (inactive),108,-0.29 (inactive),-6.1e-05 (inactive),0.00606 (inactive),13.1% (inactive),2.66% (inactive)
COC(=O)c1ccc(CSc2nc3c(cnn3-c3ccc(C)c(C)c3)c(=O)[nH]2)o1,433,9.3% (inactive),2.1% (inactive),98.4,-55.6% (inactive),108,-0.388 (inactive),0.000113 (inactive),0.0057 (inactive),8.02% (inactive),13.9% (inactive)
COCCN(C(=O)Cn1nnc2ccccc21)C(C(=O)NC1CCCC1)c1cc(OC)ccc1OC (centres undefined),323,9% (inactive),7.8% (inactive),105,-246% (inactive),112,-0.491 (inactive),0.0001 (inactive),0.00575 (inactive),2.22% (inactive),8.36% (inactive)
Cc1cc(NC(=O)Cn2cnc3c(cnn3C(C)(C)C)c2=O)no1,645,1.1% (inactive),-5.1% (inactive),113,7% (inactive),102,-0.573 (inactive),-3.1e-05 (inactive),0.00541 (inactive),-18.6% (inactive),-0.822% (inactive)
COc1ccc(OC)c(S(=O)(=O)NCCO)c1,217,-7.9% (inactive),11% (inactive),112,33.4% (inactive),102,-0.567 (inactive),-2.1e-05 (inactive),0.00652 (inactive),16% (inactive),24.6% (inactive)
COc1ccc(S(=O)(=O)N(C)c2ccc(C(=O)N3CCOCC3)cc2)cc1,321,-2.9% (inactive),-6.7% (inactive),105,-106% (inactive),129,-0.515 (inactive),-0.000149 (inactive),0.00412 (inactive),14.9% (inactive),16.7% (inactive)
O=C(O)c1oc2ccccc2c1-n1cccc1,436,13.8% (inactive),10.7% (inactive),110,-0.2% (inactive),112,-0.531 (inactive),-1.3e-05 (inactive),0.00514 (inactive),10.5% (inactive),26% (inactive)
COC(=O)C1=C(C)NC(=O)C1(NC(=O)CN1CCCC1=O)C(F)(F)F (centres undefined),879,3.6% (inactive),6.7% (inactive),106,-79.8% (inactive),133,-0.435 (inactive),-7.2e-05 (inactive),0.00621 (inactive),9.49% (inactive),21.7% (inactive)
Cc1ccc(-c2nnn(CC(=O)N(CC(=O)NC3CCCCC3)c3cnc4ccccc4c3)n2)o1,300,-7.6% (inactive),27.2% (inactive),94.4,-22.9% (inactive),107,-0.523 (inactive),-2.2e-06 (inactive),0.00469 (inactive),21% (inactive),24.7% (inactive)
CCOC(=O)c1ccc(N2C(=O)C3CC=CCC3C2=O)cc1 (centres undefined),640,-6.3% (inactive),-0.1% (inactive),104,40.6% (inactive),101,-0.545 (inactive),-1.8e-05 (inactive),0.00473 (inactive),1.51% (inactive),-1.14% (inactive)
CCC1(CC)NC(=O)NC1=O,665,2.2% (inactive),-5.3% (inactive),89.9,12.8% (inactive),106,-0.588 (inactive),-8.1e-05 (inactive),0.00419 (inactive),16.7% (inactive),8.56% (inactive)
COc1cccc(NC(=O)CSc2nnc(-c3cccs3)n2C)c1,576,-8.5% (inactive),19.8% (inactive),65.7,-65.4% (inactive),95.9,-0.278 (inactive),-5e-05 (inactive),0.00909 (inactive),8.77% (inactive),6.56% (inactive)
COCC(=O)N(Cc1ccc(OC)cc1)Cc1nc2ccccc2c(=O)[nH]1,351,6.5% (inactive),-0.1% (inactive),91.9,-57.4% (inactive),117,-0.572 (inactive),-4.4e-05 (inactive),0.00687 (inactive),17.3% (inactive),26.3% (inactive)

# From PubChem BioAssay
